High-throughput results: PubChem, Sanford-Burnham Center for Chemical Genomics
Rows were chosen to be rich in hits. Some 2.3% of all compounds tested hit in one or more screens of this group.
SUMO1-SIM PPI: modulators of human SUMO1-mediated protein-protein interactions; P63165; SUMO1 binding to a labelled peptide, TR-FRET, 1 h; inhibition, % at 20 µM; 360,000 compounds, 0.33% hits; AID 602429; in the data active = inhibition above about 37%
Target sequence (P63165 whole entry, looked up): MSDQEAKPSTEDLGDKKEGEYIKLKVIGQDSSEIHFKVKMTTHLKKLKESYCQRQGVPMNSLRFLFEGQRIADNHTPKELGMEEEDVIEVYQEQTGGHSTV
Scp-1 inhibitor: inhibitors of human Scp-1 phosphatase; Q9GZU7; Recombinant Scp1, phosphopeptide, malachite green phosphate absorbance; inhibition, % at 20 µM; 340,000 compounds, 0.88% hits; AID 493091;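 active = inhibition above about 50% at 20 µM, limit read from the data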
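Test system: SCP-1 phosphatase catalytic domain, residues 76-261 | Compound dosing: One concentration, 20 µM, with 1.0% DMSO | Schedule: 45 min room-temperature reaction, 5 min colour, 30 min stabiliser | Detection: Absorbance at 630 nm | Read-out basis: % inhibition of SCP-1 phosphate liberation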
Rpn11 block: inhibitors of human proteasome Rpn11 | 360,000 compounds, 0.59% hits | AID 588493 | inhibition, % at 20 µM | human 26S proteasome, Ub4-pepOG fluorescence polarization; 20S core pre-blocked with epoxomicin;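 active = inhibition at 20 µM, scaled to each plate's controls, above about 33%, limit read from the data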
Target sequence (O00487 whole entry, looked up): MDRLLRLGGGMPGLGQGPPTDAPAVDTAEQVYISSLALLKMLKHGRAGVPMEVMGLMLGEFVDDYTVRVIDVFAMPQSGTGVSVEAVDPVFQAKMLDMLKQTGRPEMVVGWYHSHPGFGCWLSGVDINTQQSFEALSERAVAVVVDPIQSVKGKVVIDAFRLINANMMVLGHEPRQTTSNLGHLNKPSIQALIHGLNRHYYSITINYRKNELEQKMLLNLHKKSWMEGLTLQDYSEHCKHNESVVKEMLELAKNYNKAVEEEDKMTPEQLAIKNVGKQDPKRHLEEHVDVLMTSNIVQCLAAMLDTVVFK
LMPTP block: LMPTP (human) inhibition; inhibition, % at 20 µM; P24666; recombinant LMPTP-A, OMFP fluorogenic substrate, fluorescence intensity; 360,000 compounds, 0.22% hits;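 active = compounds that cut the enzyme signal by at least half of the control window in the single-dose screen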
Target sequence (P24666 whole entry, looked up): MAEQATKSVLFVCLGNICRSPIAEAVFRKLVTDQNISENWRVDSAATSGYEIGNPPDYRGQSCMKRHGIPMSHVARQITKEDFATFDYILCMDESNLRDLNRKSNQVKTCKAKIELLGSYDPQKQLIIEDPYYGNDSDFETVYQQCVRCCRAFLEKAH
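material = LMPTP-A | quantity = 0.625 nM enzyme | reagent = OMFP substrate, 400 µM final | buffer or medium = Bis-Tris pH 6.0, DTT, detergent | detection = endpoint fluorescence intensity from OMFP dephosphorylation | dosing = single 20 µM dose | read-out basis = % inhibition relative to no-enzyme and uninhibited control wells | control set = no-enzyme and uninhibited controls | timing = 50 min at room temperature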
STEP inh: inhibitors of human striatal-enriched phosphatase STEP. P54829. recombinant STEP, OMFP fluorogenic substrate, fluorescence. inhibition, % at 20 µM. 360,000 compounds, 0.25% hits;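 active = inhibition at 20 µM, scaled per plate between control wells, above about 37%, limit read from the data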
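Assay system: isolated STEP enzyme / Timing: 20 min at room temperature, dark / Doses: 20 µM, 1% DMSO / Technique: fluorescence intensity, excitation 480 nm, emission 540 nm / Reagent: fluorogenic phosphatase substrate OMFP at 25 µM final / Measure: percent inhibition scaled to no-enzyme and uninhibited-enzyme controls, plate-pattern corrected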
DNMT1 block: inhibitors of human DNMT1 | P26358 | inhibition (reported as % activation of signal), % at 10 µM | DNMT1 molecular beacon, Hinp1I cleavage, fluorescence | 360,000 compounds, 0.83% hits | AID 588458; in the data active = inhibition above about 50%
A number is an active result; n = inactive; x = not tested or not shown; + = active, no number.

SMILES | SUMO1-SIM PPI | Scp-1 inhibitor | Rpn11 block | LMPTP block | STEP inh | DNMT1 block
FC(F)(F)c1ccc(Cl)c(Nc2nnc(-c3ccncc3)s2)c1 | n | x | n | n | n | n
Cc1cc(O)c(C=O)c2c1C(=O)Oc1c(CO)c(O)c3c(c1O2)C(O)OC3=O (configuration not stated) | 103.3 | 77.2 | x | 56.8 | 46.2 | 56.7
CC(=O)Nc1ccc(S(=O)(=O)N2CCN(C(=O)C3COc4ccccc4O3)CC2)cc1 (configuration not stated) | n | n | n | n | n | n
CC1(C)Cc2nc3sc4c(=O)n(CC(=O)NCc5ccccc5)cnc4c3cc2CO1 | 43 | n | n | n | n | n
N#Cc1cc(Cl)c(N2CCOCC2)cc1C#N | n | n | n | n | n | n
O=C(c1ccoc1)N1CCN(c2cc(-c3ccccc3)nc3cc(-c4ccc(Br)cc4)nn23)CC1 | n | x | n | n | n | n
COC(=O)CSc1ncnc2c1sc1nc(N3CCOCC3)c3c(c12)CCCC3 | n | n | n | n | n | n
Clc1ccc(SCc2cc(Cl)nc(-c3ccccc3)n2)cc1 | n | n | n | n | n | n
O=C(CSc1ncccn1)Nc1ccc2c(c1)CCC2 | n | n | n | n | n | n
Cc1noc(C)c1COc1ccc(C(=O)OCC(=O)N2CC(=O)Nc3ccccc32)cc1 | n | n | n | n | n | n
COc1ccc(OC)c(NC(=O)c2nc(S(=O)(=O)Cc3ccccc3)ncc2Cl)c1 | n | n | n | n | n | n
C#CCCC(=O)c1ccccc1/C=[N+](\[O-])c1ccccc1 | n | n | 64 | n | n | n
O=C(NCc1ccccc1)c1ccc2nc(-c3ccco3)c(-c3ccco3)nc2c1 | 41.3 | 84.2 | n | 75.0 | n | 101.5
O=C1C=C(c2ccccc2)C(c2ccccc2)C1 (configuration not stated) | n | n | n | n | n | n
CC(C)(C)NC(=O)CSc1nsc(SCC(=O)NC(C)(C)C)c1C#N | n | n | n | n | n | n
O=C(CSc1nnc(SCc2ccccc2)s1)N/N=C/c1c[nH]c2ccccc12 | 75 | n | n | n | n | n
COc1ccc(CCN2CC(C(=O)Nc3cccc(C(C)=O)c3)CC2=O)cc1OC (configuration not stated) | n | n | n | n | n | n
COc1ccc2noc3c2c1C(=O)c1ccccc1-3 | n | n | n | n | n | 187
Cc1nc(SCC(=O)CC(=O)OC(C)C)c(C#N)c(C)c1C | n | n | n | n | n | n
NC1=NC2(CCCCC2)n2c(nc3ccccc32)N1 | n | n | n | n | n | n
COc1ccc(S(=O)(=O)NCc2csc(-c3cccnc3)n2)cc1 | 43.2 | n | n | n | n | n
COc1ccc2cc(C(=O)NCc3ccccc3)[nH]c2c1 | n | n | n | n | n | n
N#CC(C#N)=C1C=C2C=C(N3CCOCC3)CCC2CC1 (configuration not stated) | n | n | x | n | n | +
Cc1ccc(S(=O)(=O)NC(=O)C2(C)CCN2C(=O)Cc2ccc(Cl)cc2Cl)nc1 (configuration not stated) | n | x | n | n | n | n
O=C(CC1Sc2ccccc2NC1=O)NNc1ccc(F)cc1 (configuration not stated) | n | n | n | n | n | n
SMILES | SUMO1-SIM PPI | Scp-1 inhibitor | Rpn11 block | LMPTP block | STEP inh | DNMT1 block
O=C(O)CC1S/C(=N/N=C/c2ccc([N+](=O)[O-])cc2)N(c2ccc(O)cc2)C1=O (configuration not stated) | n | n | n | n | n | n
CN(C)c1ccc(/C=C/c2ccc3c4ccccc4ccc3[n+]2-c2ccccc2)cc1 | n | n | n | 98 | n | n
CN(C)S(=O)(=O)c1cccc(COC(=O)CN2C(=O)NC3(CCCC3)C2=O)c1 | n | n | n | n | n | n
CN(/N=C/c1ccc(O)cc1O)c1nc(-c2ccccc2)cc(-c2ccccc2)n1 | n | n | n | n | n | n
COc1ccc(NC(=O)CN(C)C(=O)c2cc3c(s2)CCC3)cc1 | 76 | 86 | x | 64 | n | 97
CCN(CC)C(=O)Cn1nc(-c2ccncc2)nc1SCC(=O)Nc1ccc(OC)cc1 | n | n | n | n | n | n
COc1ccc(NC(=O)Nc2cc3oc4ccccc4c3cc2OC)cc1 | 59 | n | n | n | n | n
CSCCC(NC(=O)COc1ccccc1)C(=O)OCc1ccc([N+](=O)[O-])cc1 (configuration not stated) | n | n | n | n | n | n
COc1ccc(NC(=O)Cn2ncc(Cl)c(Cl)c2=O)cc1S(=O)(=O)N1CCOCC1 | n | 99 | n | n | n | n
O=S(=O)(O)c1cc(O)c2c(O)c(N=Nc3cc(Cl)ccc3O)c(S(=O)(=O)O)cc2c1 | 84 | 83 | n | 102 | 101 | 85
Cc1ccc(NC(=O)C2CCN(S(=O)(=O)c3c(C)nn(C)c3C)CC2)c(Cl)c1 | n | n | n | n | n | n
O=C1NC(=S)S/C1=C\C=C\c1ccc([N+](=O)[O-])o1 | 97 | 87 | x | 82 | 66 | 91
Cn1c2ccccc2c2cc(/C=N/NC(=O)c3cc(O)ccc3O)ccc21 | n | 59 | n | n | n | n
C#CCOCCOCCOCCNc1nc(N2CCN(C(=O)CCCCCCCCCCNC(=O)[C@H](CCCCN)n3cc(CCO)nn3)CC2)nc(N2CCN(C(=O)CCCCCCCCCCNC(=O)[C@H](CCCN=C(N)N)n3cc(C[C@@H](C)CC)nn3)CC2)n1 | 90 | n | 77 | n | n | n
Cc1ccc(-n2sc3ccccc3c2=O)cc1 | n | 63.7 | n | n | n | n
COc1ccccc1CNC(=O)COC(=O)c1cnccn1 | n | n | n | n | n | n
CCN(CC)S(=O)(=O)c1cc(NC(=O)Cn2ncc(Cl)c(Cl)c2=O)ccc1C | n | 89 | n | n | n | n
CN1CCN(C2=CC3=CC(=C(C#N)C#N)CCC3CC2)CC1 (configuration not stated) | n | n | x | n | n | +
Cc1cc(N2CCN(S(=O)(=O)c3ccc(Cl)c(Cl)c3)CC2)c2ccccc2n1 | n | n | n | 54.6 | n | n
COc1ccc(NC(=O)CSc2n[nH]c(=O)n2C2CC2)cc1Cl | n | n | n | n | n | n
Cc1cc(C)cc(OCC(=O)Nc2ccc(N3CCCC3)cc2)c1 | n | n | n | n | n | 65.2
C#CCOCCOCCOCCNc1nc(N2CCOCC2)nc(N2CCN(C(=O)[C@H](Cc3cc4ccccc4[nH]3)n3cc([C@@H](N)CC(C)C)nn3)CC2)n1 | n | n | n | n | n | n
CC(NC(=O)C1C2C=CC(C2)C1C(=O)O)c1ccccc1 (configuration not stated) | n | n | n | n | n | n
O=C(N/N=C/c1ccccc1O)c1cccc(C(F)(F)F)c1 | n | 53 | n | n | n | n
N#CC1=C2SCN(Cc3ccccc3)CN2C(=O)CC1c1cccs1 (configuration not stated) | n | n | n | n | 48.3 | n
O=C(CCCOc1ccccc1)Nc1cccc(S(=O)(=O)N2CCCCCC2)c1 | n | n | n | n | n | n
Cc1c2cc(O)c(=O)cc-2oc2cc(O)c(O)cc12 | n | 71 | n | 80 | n | 186
FC(F)(F)c1ccccc1Cc1c(-c2cccc(Cl)c2)nc2c3ccccc3ccn12 | n | x | x | n | x | x
